Assay results from PMC5987874 (The Journal of General Physiology, 2018).
Where a chain is given by its changes, count along the chain named. Where two headings read alike, the source gives them in different places.

Assays:
human Hv1 D123H-H140A = target: T1, human Hv1 D123H-H140A (Homo sapiens, UniProt Q96D96, D123H/H140A); assay: Whole-cell voltage clamp, Zn^2+ modulation of GAQ gating; format: cell-based
T1 sequence (Q96D96 1-273 D123H/H140A): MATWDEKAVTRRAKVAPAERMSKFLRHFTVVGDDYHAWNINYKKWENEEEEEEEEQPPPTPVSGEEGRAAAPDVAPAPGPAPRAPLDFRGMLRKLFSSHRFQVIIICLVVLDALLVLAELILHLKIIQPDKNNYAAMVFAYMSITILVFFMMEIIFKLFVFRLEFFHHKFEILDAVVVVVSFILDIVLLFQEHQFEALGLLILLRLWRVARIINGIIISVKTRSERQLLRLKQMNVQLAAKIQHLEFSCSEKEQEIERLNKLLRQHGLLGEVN
Method in brief: (§1)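 Whole-cell patch clamp at ~21°C. Pipette and bath (mM): ~80 TMA-MeSO3, 100 Bis-Tris, 8 HCl, pH 6.5, 310–320 mOsm. ZnCl2 was diluted into bath solution and applied by gravity superfusion, at least 2 min per change. Test step voltage was set per construct from its V0.5. G_STEP = end-of-step current/(V−V_REV). Effect = 1 − G_Zn/G_control, fitted to the Hill equation. IC50 and nH are means ± SEM from separate cells. ΔpIC50 was tested by unpaired t test, P<0.05.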

human Hv1 D112H = target: T2, human Hv1 D112H (Homo sapiens, UniProt Q96D96, D112H); assay: Whole-cell voltage clamp, Zn^2+ modulation of GAQ gating; format: cell-based
T2 sequence (Q96D96 1-273 D112H): T1 sequence (Q96D96 1-273 D123H/H140A) with D112H, H123D, A140H
Method in brief: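 Zn2+ effect was read from tail current, not end-of-step current. Whole-cell recording at ~21°C with pH 6.5 pipette and bath solutions (mM: ~80 TMA-MeSO3, 100 Bis-Tris, 8 HCl). ZnCl2 was diluted in bath solution and gravity-superfused, at least 2 min per change. Concentration–response was fitted to the Hill equation, with IC50 values from separate cells. ΔpIC50 was compared by unpaired Student's t test, P<0.05.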

[1] = target: T3, human Hv1 H140A-D185H-H193A (Homo sapiens, UniProt Q96D96, D185H/H140A/H193A); assay: Whole-cell voltage clamp, Zn^2+ modulation of GAQ gating; format: cell-based
T3 sequence (Q96D96 1-273 H140A/D185H/H193A): T1 sequence (Q96D96 1-273 D123H/H140A) with H123D, D185H, H193A
Method in brief: as §1

[2] = target: T4, human Hv1 D130H (D^1.69H) (Homo sapiens, UniProt Q96D96, D130H); assay: as above; format: cell-based
T4 sequence (Q96D96 1-273 D130H): T1 sequence (Q96D96 1-273 D123H/H140A) with H123D, D130H, A140H
Method in brief: as §1

[3] = target: T5, human Hv1 H193A (H^3.71A) (Homo sapiens, UniProt Q96D96, H193A); settings: ref Ramsey et al., 2006; cited from earlier work
T5 sequence (Q96D96 1-273 H193A): T1 sequence (Q96D96 1-273 D123H/H140A) with H123D, A140H, H193A

[4] = target: T6, human Hv1 E153A (E^2.53A) (Homo sapiens, UniProt Q96D96, E153A); assay: Whole-cell voltage clamp, Zn^2+ modulation of GAQ gating; format: cell-based
T6 sequence (Q96D96 1-273 E153A): T1 sequence (Q96D96 1-273 D123H/H140A) with H123D, A140H, E153A
Method in brief: as §1

In the case of `[Cl-].[Cl-].[Zn+2]` [Zn^2+, ZnCl2], the “Mean ΔpIC50 = (pIC50_1 - pIC50_2)” value (human Hv1 D123H-H140A; D123H-H140A vs H140A) is reported as 0.36, the “nH, fit of the mean data to a Hill function” value (human Hv1 D123H-H140A; Fig. 4B) is reported as 0.5 and the Hill value (human Hv1 D123H-H140A; VSTEP 80 mV) is reported as 0.58. For the same molecule, the pIC50 (human Hv1 D123H-H140A; VSTEP 80 mV, calculated as log (IC50)) was −4.78, the IC50 (human Hv1 D123H-H140A; read-out: IC50, fit of the mean data to a Hill function, Fig. 4B) was 20.5 µM and the IC50 (human Hv1 D123H-H140A; read-out: Mean IC50 @ VSTEP, VSTEP 80 mV, pH 6.5, mean of fits in separate cells) was 18 µM. The “Mean ΔpIC50 = (pIC50_1 - pIC50_2)” value (human Hv1 D112H; D112H vs WT) was −2.1, the Hill value (human Hv1 D112H; VSTEP 130 mV, determined from tail current) was 0.56 and the pIC50 (human Hv1 D112H; VSTEP 130 mV, determined from tail current, calculated as log (IC50)) was −2.96. For the same molecule, the IC50 (human Hv1 D112H; read-out: Mean IC50 @ VSTEP, VSTEP 130 mV, pH 6.5, determined from tail current) was 1140 µM, the “Mean ΔpIC50 = (pIC50_1 - pIC50_2)” value ([1]; H140A-D185H-H193A vs H140A-H193A) was 0.38 and the Hill value ([1]; VSTEP 100 mV) was 1.05. For the same molecule, the pIC50 ([1]; VSTEP 100 mV, calculated as log (IC50)) was −3.15, the “Mean ΔpIC50 = (pIC50_1 - pIC50_2)” value ([2]; D130H vs WT) was 0.22 and the “nH, fit of the mean data to a Hill function” value ([2]; Fig. 4C) was 0.7. The Hill value ([2]; VSTEP 120 mV) was 0.95, the pIC50 ([2]; VSTEP 120 mV, calculated as log (IC50)) was 5.67 and the IC50 ([2]; read-out: IC50, fit of the mean data to a Hill function, Fig. 4C) was 2.4 µM. The “decrease of Zn^2+ potency by single mutation” value [3] was 10- to 30 fold, the “Mean ΔpIC50 = (pIC50_1 - pIC50_2)” value ([4]; E153A vs WT) was −1.29 and the Hill value ([4]; VSTEP 40 mV) was 0.87. The pIC50 ([4]; VSTEP 40 mV, calculated as log (IC50)) was −3.77 and the IC50 ([4]; read-out: Mean IC50 @ VSTEP, VSTEP 40 mV, pH 6.5, mean of fits in separate cells) was 241 µM.
